Assay results collected from several papers.
Lines come from different studies, so protocols differ.
Target: Aurora kinase B (AURKB, Homo sapiens, UniProt Q96GD4)
Effect on: enzyme activity

| SMILES | test | conditions | remaining activity [%] |
| --- | --- | --- | --- |
| Cc1nn(CC(F)(F)F)cc1Nc1ncc(Br)c(NCCCNC(=O)C2CCC2)n1 | inhibitor, radiometric | 1 µM | 38 |
| Cc1cnc(NC2CCOCC2)nc1-n1cnc(C(=O)NC(CN)c2cc(F)cc(Cl)c2)c1 (stereo not shown) | inhibitor, radiometric | 1 µM | 84 |
| CC(C)(C)C(=O)c1sc(NC2CCCCC2)nc1N | inhibitor | 10 µM | 107 |
| CCCOc1ccc(OC)c(F)c1C(=O)c1ccc(C(=O)N[C@@H]2CNC[C@H]2NC(=O)c2ccc3[nH]ncc3c2)cc1 | inhibitor | 10 µM | 10 |
| CCN(CC)c1ccc(C2=NNC(=O)CC2C)cc1[N+](=O)[O-] (stereo not shown) | inhibitor | 10 µM | 118 |
| COc1cc(Nc2cnc(C#N)c(O[C@H](C)CN(C)C)n2)ncc1-c1cnn(C)c1 | inhibitor, radiometric | 10 µM | 53 |
| FC(F)c1nc2ccccc2n1-c1nc(N2CCOCC2)nc(N2CCOCC2)n1 | inhibitor | 10 µM | 94 |
| Cc1sc(C(=O)NC2COC2)cc1-n1cc(NC(=O)Nc2c(F)cccc2Cl)cn1 | inhibitor | 10 µM | 96.4 |
| CC(C)(C)c1nc(-c2cccc(NS(=O)(=O)c3c(F)cccc3F)c2F)c(-c2ccnc(N)n2)s1 | inhibitor, radiometric | 1 µM | 81 |
| O=C(NCCCNc1nc(Nc2cccc(NC(=O)N3CCCC3)c2)ncc1Br)C1CCC1 | inhibitor, radiometric | 1 µM | 5 |
| CC(C)(O)[C@H]1CC[C@H](Nc2ccc3ncc(-c4cccc(C(F)(F)F)c4)n3n2)CC1 | inhibitor | 1 µM | 82.1 |
| O=C1NC(=O)c2cc(Nc3ccc(F)cc3)c(Nc3ccc(F)cc3)cc21 | inhibitor | 0.5 µM | 99.7 |
| O=C(NCCCNc1nc(Nc2cccc(NC(=O)N3CCCC3)c2)ncc1I)c1cccs1 | inhibitor, radiometric | 1 µM | 3 |
| O=C1Nc2ccc(Cl)cc2C1=Cc1cc(Cl)c(O)c(Cl)c1 |  | 0.5 µM | 9.19 |
| Nc1nc(Nc2ccccc2)sc1C(=O)c1c(F)cccc1F | inhibitor | 10 µM | 24 |
| COc1cc2ncnc(Nc3ccc(F)c(Cl)c3)c2cc1OCCCN1CCOCC1 |  | 0.5 µM | 106 |
| O=C(NCCCNc1nc(Nc2cccc(CN3CCOCC3)c2)ncc1C1CC1)C1CCC1 | inhibitor, radiometric | 1 µM | 5 |
| COc1cc2c(N3CCN(C(=O)Nc4ccc(OC(C)C)cc4)CC3)ncnc2cc1OCCCN1CCCCC1 |  | 0.5 µM | 89.6 |
| Cc1nn(CC(F)(F)F)cc1Nc1nccc(NCc2ccc(S(N)(=O)=O)cc2)n1 | inhibitor, radiometric | 1 µM | 82 |
